Compound activity deposited in PubChem BioAssay by The Scripps Research Institute Molecular Screening Center.
Compounds with a hit are over-represented: about 1.6% of the library has one in this group of screens.
VIM-2 inh: blocks Pseudomonas aeruginosa VIM-2 metallo-beta-lactamase; inhibition, % at 5.6 µM; purified VIM-2, nitrocefin hydrolysis, epi-absorbance fluorescence; AID 1527; actives 0.89% (n = 290,000);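 active means inhibition above the mean of all tested compounds plus 3 SD, cutoff set per screening run, cut at about 7.5% in these data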;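 further: red hydrolysis product quenches plate fluorescence so inhibitors raise well fluorescence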
IMP-1 inh: blocks Pseudomonas aeruginosa IMP-1 metallo-beta-lactamase. purified IMP-1, nitrocefin hydrolysis, epi-absorbance fluorescence. inhibition, % at 5.6 µM. actives 0.45% (n = 290,000). AID 1556;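 active means inhibition above the mean plus 3 SD of all compounds in the same screening run, cut at about 4.5% in these data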
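assay system = purified recombinant IMP-1 metallo-beta-lactamase enzyme | schedule = 15 min preincubation plus 25 min reaction at 25 °C | signal = Epi-absorbance fluorescence, 480 nm excitation, 530 nm emission | read-out basis = percent inhibition from optical density relative to buffer-blank wells | controls = IMP-1 with DMSO as 0%, enzyme-free DMSO as 100%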
FID counter: displaces DNA intercalator in HCV helicase counter-screen | inhibition, % at 7.9 µM | DNA fluorescent intercalator displacement, fluorescence | actives 0.17% (n = 290,000) | AID 1845; in the data active means inhibition above about 37%;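 further: higher means more ethidium bromide displaced from hairpin DNA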
HCV core dimer: blocks dimerization of HCV core protein; AID 1899; actives 0.33% (n = 300,000); TR-FRET GST/Flag-core106 dimerization, 1536-well; inhibition, % at 5 µM;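 active means inhibition above the mean of all tested compounds plus 3 SD, set per screening campaign, cut at about 45% in these data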
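Assay system: tagged HCV core106 pair (GST and Flag); medium: KF-containing HEPES buffer, pH 7.45, DTT, CHAPS, BSA; also added: Eu donor and XL665 acceptor anti-tag antibodies; dosing: 5 µM single dose; timing: compound-protein-antibody incubation 4 h at 22.5 °C; signal: TR-FRET 671 and 617 nm emission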
Numbers stand for hits; . = inactive; / = no result given.

SMILES	VIM-2 inh	IMP-1 inh	FID counter	HCV core dimer
Cc1n[nH]c(=S)n1/N=C/c1ccc(-c2ccccc2[N+](=O)[O-])o1	.	.	.	.
c1ccc(CNc2ncnc3sc4c(c23)CCC4)nc1	10	.	.	.
C/C=C/C=C\C(=O)Nc1cccc(C2=NOC3(C2)C[C@@H](C(N)=O)N(C(=O)/C(C)=C/C)C3)c1 (some centres not stated)	/	/	/	52.3
COc1cc(SC)ccc1C(=O)Nc1ccc(Cl)cn1	.	.	.	.
O=C1C=C(Nc2ccccc2)CC(c2ccccc2)C1 (configuration not stated)	.	.	.	.
O=S(=O)(Nc1ncnc2sc3c(c12)CCC3)c1ccc(Cl)s1	.	.	.	47
Cc1oc2ccc(NS(=O)(=O)c3ccc(C(C)(C)C)cc3)cc2c1C(=O)Nc1ccccc1	.	.	.	54
COc1cccc2sc3ccc(NCc4ccc5c(c4)OCO5)cc3c(=O)c12	9.2	.	.	.
Cn1c(NCc2cccnc2)nc2c1c(=O)n(Cc1ccccc1F)c(=O)n2C	8.3	.	.	.
CC(=O)C1C(c2cccc([N+](=O)[O-])c2)C2C(C)=NN=C2CC1(C)O (configuration not stated)	.	.	.	.
CCOP(=O)(O)c1ccccc1OCCOCCOc1ccccc1P(=O)(O)OCC	.	.	.	.
N/C(=N\c1nc(CSc2nnnn2-c2ccccc2)cc(=O)[nH]1)Nc1ccccc1	.	.	.	.
Cc1c(C(=O)N2CCCC2)c(S(=O)(=O)Nc2ccccc2Cl)c(C)n1C	.	.	.	.
Cc1n[nH]c(=S)n1-c1ccccc1	10	.	.	.
CCOc1ccccc1CN1CCCC(C(=O)Nc2cccc(-n3cccn3)c2)C1 (configuration not stated)	.	.	39	.
Cc1cccn2c(=O)c3cc(C(=O)N4CCOCC4)n(C)c3nc12	8.2	.	.	.
O=C(CCC(=O)Nc1ccc(Cl)cc1Cl)NNC(=O)Nc1ccccc1	.	.	.	.
Cc1cccn2c(=O)c3cc(C(=O)NC4CCCC4)c(=N)n(CCCN4CCOCC4)c3nc12	.	.	41	.
Cc1cc(C)n(-c2cc(N3CCN(S(=O)(=O)c4ccc5ccccc5c4)CC3)ccc2[N+](=O)[O-])n1	.	.	.	54.0
CC(=O)c1ccc(S(=O)(=O)Nc2cccc(-c3cn4c(n3)SCC4)c2)cc1	.	.	.	.
Cc1cc(C)n2c(SC/C(O)=C(\C#N)c3nc4ccccc4[nH]3)nnc2n1	.	.	.	75
Cc1cc(OC(C)C(=O)NCCCN2CCCC2=O)c2c(C)c(C)c(=O)oc2c1 (configuration not stated)	.	.	.	.
Nc1nonc1-c1nc2ccccc2n1CC(=O)N/N=C\c1ccc(-c2ccc(Cl)cc2)o1	.	.	.	84
CCn1nnnc1SCCSc1nnnn1CC	.	.	.	.
COc1ccccc1C(=O)Nc1sc2c(c1C(=O)NCc1ccco1)CCCC2	.	.	.	53
SMILES	VIM-2 inh	IMP-1 inh	FID counter	HCV core dimer
O=C(NCCN1CCN(c2ccccc2)CC1)c1cccn2c(=O)c3cc(Cl)ccc3nc12	8.2	.	.	.
Cc1cccn2c(=O)c3cc(C(=O)N4CCN(C(=O)c5ccco5)CC4)n(C)c3nc12	.	.	.	.
O=[N+]([O-])c1cc([N+](=O)[O-])c(Oc2c(Cl)cccc2Cl)cc1NN1CCCCC1	.	4.8	.	.
O=C(CSc1cccc(C(F)(F)F)c1)NC(=O)NCc1ccco1	.	.	.	51
CCCCCC(=O)N(O)C1CC(=O)N(c2ccccc2)C1=O (configuration not stated)	8.1	.	.	.
CN1CCN(c2ccc(C(F)(F)F)cc2NC(=O)c2ccco2)CC1	.	.	.	.
N#CC1(C#N)CC(C=O)=C(N)C1(C#N)CC(=O)c1ccc(F)cc1 (configuration not stated)	.	7.5	.	.
O=C(CSc1nnc(C2CC2)n1Cc1ccccc1)c1ccc(S(=O)(=O)N2CCOCC2)cc1	23	.	.	.
COc1ccc(-c2n[nH]c(=S)n2-c2ccccc2C)cc1	8.8	.	.	.
